Key:
Mus musculus [1] = species on record: Mus musculus; experiment: Tissue distribution expressed as percentage injected dose per gram of tissue in normal mice heart after 4 hour; assay type: ADME, organism-based; conditions: in vivo
Outline: (§1)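 Normal BALB/c mice, 26–29 g, given 4 μCi of the nca 18F tracer via tail vein. Groups killed with halothane at 1, 2 or 4 h post-injection. Tissues washed in saline, blot-dried, weighed and γ-counted for ¹⁸F. Values are mean ± SD as % ID/g; n = 10 at 1 and 2 h, n = 5 at 4 h.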

Mus musculus [2] = species on record: Mus musculus; experiment: tissue distribution expressed as percentage injected dose per gram of tissue in normal mice heart after 1 hour; assay type: ADME, organism-based; conditions: in vivo
Mus musculus [3] = species on record: Mus musculus; experiment: Tissue distribution expressed as percentage injected dose per gram of tissue in normal mice adrenals after 1 hour; assay type: ADME, organism-based, Adrenal gland; conditions: in vivo; outline: as §1
Mus musculus [4] = species on record: Mus musculus; experiment: Tissue distribution expressed as percentage injected dose per gram of tissue in normal mice adrenals after 4 hour; assay type: ADME, organism-based, Adrenal gland; conditions: in vivo; outline: as §1
Mus musculus [5] = species on record: Mus musculus; experiment: Tissue distribution expressed as percentage injected dose per gram of tissue in normal mice liver after 1 hour; assay type: ADME, organism-based; conditions: in vivo; outline: as §1
Mus musculus [6] = species on record: Mus musculus; experiment: Tissue distribution expressed as percentage injected dose per gram of tissue in normal mice muscle after 1 hour; assay type: ADME, organism-based; conditions: in vivo; outline: as §1
Mus musculus [7] = species on record: Mus musculus; experiment: Tissue distribution expressed as percentage injected dose per gram of tissue in normal mice heart after 2 hour; assay type: ADME, organism-based; conditions: in vivo; outline: as §1
Mus musculus [8] = species on record: Mus musculus; experiment: Tissue distribution expressed as percentage injected dose per gram of tissue in normal mice large intestine after 4 hour; assay type: ADME, organism-based; conditions: in vivo; outline: as §1
Mus musculus [9] = species on record: Mus musculus; experiment: Tissue distribution expressed as percentage injected dose per gram of tissue in normal mice small intestine after 1 hour; assay type: ADME, organism-based; conditions: in vivo; outline: as §1
Mus musculus [10] = species on record: Mus musculus; experiment: Tissue distribution expressed as percentage injected dose per gram of tissue in normal mice bone after 2 hour; assay type: ADME, organism-based, Bone element; conditions: in vivo; outline: as §1
Mus musculus [11] = species on record: Mus musculus; experiment: Tissue distribution expressed as percentage injected dose per gram of tissue in normal mice brain after 4 hour; assay type: ADME, organism-based; conditions: in vivo; outline: as §1
SK-N-SH = experiment: The compound was tested for the concentration of inhibition by unlabelled analogues to SK-N-SH human neuroblastoma cells; assay type: functional, cell-based
Outline: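 SK-N-SH neuroblastoma cells, 4 × 10⁵/well, with about 1 μCi 18F-labelled tracer or 0.1 μCi nca [¹²⁵I]MIBG plus graded concentrations of unlabelled benzylguanidines, in triplicate; 2 h at 37 °C. Nonspecific binding: 1 μM desipramine preincubation, 30 min. Cells washed twice in PBS, lysed in 0.5 N NaOH, γ-counted. Specific binding as % of control plotted against inhibitor concentration.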

Mus musculus [12] = species on record: Mus musculus; experiment: Tissue distribution expressed as percentage injected dose per gram of tissue in normal mice stomach after 1 hour; assay type: ADME, organism-based; conditions: in vivo; outline: as §1
Mus musculus [13] = species on record: Mus musculus; experiment: Tissue distribution expressed as percentage injected dose per gram of tissue in normal mice blood after 4 hour; assay type: ADME, organism-based; conditions: in vivo; outline: as §1
Mus musculus [14] = species on record: Mus musculus; experiment: Tissue distribution expressed as percentage injected dose per gram of tissue in normal mice kidney after 1 hour; assay type: ADME, organism-based; conditions: in vivo; outline: as §1
Mus musculus [15] = species on record: Mus musculus; experiment: Tissue distribution expressed as percentage injected dose per gram of tissue in normal mice small intestine after 2 hour; assay type: ADME, organism-based; conditions: in vivo; outline: as §1
Mus musculus [16] = species on record: Mus musculus; experiment: Tissue distribution expressed as percentage injected dose per gram of tissue in normal mice thyroid after 2 hour; assay type: ADME, organism-based, Thyroid gland; conditions: in vivo; outline: as §1
Mus musculus [17] = species on record: Mus musculus; experiment: Tissue distribution expressed as percentage injected dose per gram of tissue in normal mice kidney after 2 hour; assay type: ADME, organism-based; conditions: in vivo; outline: as §1
Mus musculus [18] = species on record: Mus musculus; experiment: Tissue distribution expressed as percentage injected dose per gram of tissue in normal mice thyroid after 1 hour; assay type: ADME, organism-based, Thyroid gland; conditions: in vivo; outline: as §1
Mus musculus [19] = species on record: Mus musculus; experiment: Tissue distribution expressed as percentage injected dose per gram of tissue in normal mice thyroid after 4 hour; assay type: ADME, organism-based, Thyroid gland; conditions: in vivo; outline: as §1
Mus musculus [20] = species on record: Mus musculus; experiment: Tissue distribution expressed as percentage injected dose per gram of tissue in normal mice liver after 2 hour; assay type: ADME, organism-based; conditions: in vivo; outline: as §1
Mus musculus [21] = species on record: Mus musculus; experiment: Tissue distribution expressed as percentage injected dose per gram of tissue in normal mice large intestine after 1 hour; assay type: ADME, organism-based; conditions: in vivo; outline: as §1
Mus musculus [22] = species on record: Mus musculus; experiment: Tissue distribution expressed as percentage injected dose per gram of tissue in normal mice brain after 2 hour; assay type: ADME, organism-based; conditions: in vivo; outline: as §1
Mus musculus [23] = species on record: Mus musculus; experiment: Tissue distribution expressed as percentage injected dose per gram of tissue in normal mice stomach after 2 hour; assay type: ADME, organism-based; conditions: in vivo; outline: as §1
Mus musculus [24] = species on record: Mus musculus; experiment: Tissue distribution expressed as percentage injected dose per gram of tissue in normal mice bone after 1 hour; assay type: ADME, organism-based, Bone element; conditions: in vivo; outline: as §1
Mus musculus [25] = species on record: Mus musculus; experiment: Tissue distribution expressed as percentage injected dose per gram of tissue in normal mice bone after 4 hour; assay type: ADME, organism-based, Bone element; conditions: in vivo; outline: as §1
Mus musculus [26] = species on record: Mus musculus; experiment: Tissue distribution expressed as percentage injected dose per gram of tissue in normal mice adrenals after 2 hour; assay type: ADME, organism-based, Adrenal gland; conditions: in vivo; outline: as §1
Mus musculus [27] = species on record: Mus musculus; experiment: Tissue distribution expressed as percentage injected dose per gram of tissue in normal mice spleen after 2 hour; assay type: ADME, organism-based; conditions: in vivo; outline: as §1
Mus musculus [28] = species on record: Mus musculus; experiment: Tissue distribution expressed as percentage injected dose per gram of tissue in normal mice large intestine after 2 hour; assay type: ADME, organism-based; conditions: in vivo; outline: as §1
Mus musculus [29] = species on record: Mus musculus; experiment: Tissue distribution expressed as percentage injected dose per gram of tissue in normal mice heart after 1 hour; assay type: ADME, organism-based; conditions: in vivo; outline: as §1
Mus musculus [30] = species on record: Mus musculus; experiment: Tissue distribution expressed as percentage injected dose per gram of tissue in normal mice muscle after 2 hour; assay type: ADME, organism-based; conditions: in vivo; outline: as §1
Mus musculus [31] = species on record: Mus musculus; experiment: Tissue distribution expressed as percentage injected dose per gram of tissue in normal mice lungs after 4 hour; assay type: ADME, organism-based, Lung; conditions: in vivo; outline: as §1
Mus musculus [32] = species on record: Mus musculus; experiment: Tissue distribution expressed as percentage injected dose per gram of tissue in normal mice brain after 1 hour; assay type: ADME, organism-based; conditions: in vivo; outline: as §1
Mus musculus [33] = species on record: Mus musculus; experiment: Tissue distribution expressed as percentage injected dose per gram of tissue in normal mice lungs after 1 hour; assay type: ADME, organism-based, Lung; conditions: in vivo; outline: as §1
Mus musculus [34] = species on record: Mus musculus; experiment: Tissue distribution expressed as percentage injected dose per gram of tissue in normal mice blood after 1 hour; assay type: ADME, organism-based; conditions: in vivo; outline: as §1
Mus musculus [35] = species on record: Mus musculus; experiment: Tissue distribution expressed as percentage injected dose per gram of tissue in normal mice lungs after 2 hour; assay type: ADME, organism-based, Lung; conditions: in vivo; outline: as §1
Mus musculus [36] = species on record: Mus musculus; experiment: Tissue distribution expressed as percentage injected dose per gram of tissue in normal mice muscle after 4 hour; assay type: ADME, organism-based; conditions: in vivo; outline: as §1
Mus musculus [37] = species on record: Mus musculus; experiment: Tissue distribution expressed as percentage injected dose per gram of tissue in normal mice small intestine after 4 hour; assay type: ADME, organism-based; conditions: in vivo; outline: as §1
Mus musculus [38] = species on record: Mus musculus; experiment: Tissue distribution expressed as percentage injected dose per gram of tissue in normal mice stomach after 4 hour; assay type: ADME, organism-based; conditions: in vivo; outline: as §1
Mus musculus [39] = species on record: Mus musculus; experiment: Tissue distribution expressed as percentage injected dose per gram of tissue in normal mice spleen after 1 hour; assay type: ADME, organism-based; conditions: in vivo; outline: as §1
Mus musculus [40] = species on record: Mus musculus; experiment: Tissue distribution expressed as percentage injected dose per gram of tissue in normal mice blood after 2 hour; assay type: ADME, organism-based; conditions: in vivo; outline: as §1
Mus musculus [41] = species on record: Mus musculus; experiment: Tissue distribution expressed as percentage injected dose per gram of tissue in normal mice liver after 4 hour; assay type: ADME, organism-based; conditions: in vivo; outline: as §1
Mus musculus [42] = species on record: Mus musculus; experiment: Tissue distribution expressed as percentage injected dose per gram of tissue in normal mice kidney after 4 hour; assay type: ADME, organism-based; conditions: in vivo; outline: as §1
Mus musculus [43] = species on record: Mus musculus; experiment: Tissue distribution expressed as percentage injected dose per gram of tissue in normal mice spleen after 4 hour; assay type: ADME, organism-based; conditions: in vivo; outline: as §1

SMILES: N=C(N)NCc1ccc(F)cc1
- ID/g (Mus musculus [1]): 5.9%
- ID/g (Mus musculus [2]): 9.7%
- ID/g (Mus musculus [3]): 15.3%
- ID/g (Mus musculus [4]): 20.3%

SMILES: N=C(N)NCc1ccc(F)c(I)c1
- ID/g (Mus musculus [5]): 10.5%
- ID/g (Mus musculus [6]): 1.7%
- ID/g (Mus musculus [7]): 19.5%
- ID/g (Mus musculus [8]): 3.8%
- ID/g (Mus musculus [9]): 5.5%
- ID/g (Mus musculus [10]): 0.9%
- ID/g (Mus musculus [11]): 0.2%
- IC50 (SK-N-SH; Homo sapiens, SK-N-SH): 200 nM
- IC50 (SK-N-SH; sk-n-sh): 200 nM
- ID/g (Mus musculus [12]): 3%
- ID/g (Mus musculus [13]): 0.4%
- ID/g (Mus musculus [14]): 2.6%
- ID/g (Mus musculus [15]): 4.3%
- ID/g (Mus musculus [1]): 18.3%
- ID/g (Mus musculus [16]): 1.9%
- ID/g (Mus musculus [17]): 2.3%
- ID/g (Mus musculus [18]): 1.8%
- ID/g (Mus musculus [19]): 1.5%
- ID/g (Mus musculus [20]): 9.2%
- ID/g (Mus musculus [21]): 3.8%
- ID/g (Mus musculus [22]): 0.1%
- ID/g (Mus musculus [23]): 2.4%
- ID/g (Mus musculus [24]): 1.1%
- ID/g (Mus musculus [25]): 0.7%
- ID/g (Mus musculus [26]): 19.2%
- ID/g (Mus musculus [27]): 3.7%
- ID/g (Mus musculus [28]): 4.5%
- ID/g (Mus musculus [29]): 18.2%
- ID/g (Mus musculus [30]): 1.7%
- ID/g (Mus musculus [3]): 21.3%
- ID/g (Mus musculus [31]): 4%
- ID/g (Mus musculus [32]): 0.1%
- ID/g (Mus musculus [33]): 9.7%
- ID/g (Mus musculus [4]): 19.7%
- ID/g (Mus musculus [34]): 0.9%
- ID/g (Mus musculus [35]): 5.5%
- ID/g (Mus musculus [36]): 1.5%
- ID/g (Mus musculus [37]): 3%
- ID/g (Mus musculus [38]): 1.9%
- ID/g (Mus musculus [39]): 3.8%
- ID/g (Mus musculus [40]): 0.7%
- ID/g (Mus musculus [41]): 6.8%
- ID/g (Mus musculus [42]): 1.9%
- ID/g (Mus musculus [43]): 3.2%

SMILES: N=C(N)NCc1cccc(F)c1 [M-FLUOROBENZYLGUANIDINE]
- ID/g (Mus musculus [1]): 10.5%
- ID/g (Mus musculus [29]): 21%
- ID/g (Mus musculus [3]): 13.9%
- ID/g (Mus musculus [4]): 23.8%

Reference: ChEMBL document CHEMBL1127380, “(4-[18F]fluoro-3-iodobenzyl)guanidine, a potential MIBG analogue for positron emission tomography” (J Med Chem, 1994)
